ChEMBL document CHEMBL3045447, “Isolation and structural elucidation of eight new related analogues of the mycotoxin (-)-botryodiplodin from Penicillium coalescens” (2007)

Experiments:
Format in all cases: functional
[1] = system: Oncopeltus fasciatus; test: Insecticidal activity against Oncopeltus fasciatus fourth-instar larvae assessed as insect mortality measured after 72 hr post compound application
Procedure, shortened: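 Treated nymphs confined in a 9 cm Petri dish with food and water ad libitum. Acetone-only controls run in parallel. Acute toxicity scored as dead insects after 72 h, in triplicate. LD50 (µg/nymph) from linear regression of probit mortality on log dose.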

[2] = system: Penicillium italicum; test: Antifungal activity against Penicillium italicum CECT 2294 at 0.2 ug/disk after 72 hr by paper disk-agar diffusion assay; conditions: CECT 2294, 72 h, read-out: IZ
Procedure, shortened: (§1)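 Paper disk–agar diffusion, triplicate. Fungus grown on PDA 7 days at 28 °C. Conidia suspended at ca. 10^6/mL in 0.05% Tween 80. 1 mL seeded into 15 mL PDA. After solidification, four 0.5 cm paper disks loaded with test product. Inhibition zone (mm) read at 72 h. Solvent-only disks as negative control; benomyl disks, dose set per species, as positive control.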

[3] = system: Aspergillus parasiticus; test: Antifungal activity against Aspergillus parasiticus CECT 2681 at 1 ug/disk after 72 hr by paper disk agar diffusion assay; conditions: CECT 2681, 72 h, read-out: IZ; procedure, shortened: as §1
[4] = system: Trichoderma viride; test: Antifungal activity against Hypocrea rufa CECT 2423 at 1 ug/disk after 72 hr by paper disk agar diffusion assay; conditions: CECT 2423, 72 h, read-out: IZ; procedure, shortened: as §1
[5] = system: Trichothecium roseum; test: Antifungal activity against Trichothecium roseum CECT 2410 at 5 ug/disk after 72 hr by paper disk agar diffusion assay; conditions: CECT 2410, 72 h, read-out: IZ; procedure, shortened: as §1
[6] = system: Colletotrichum gloeosporioides; test: Antifungal activity against Colletotrichum gloeosporioides CECT 2859 at 0.5 ug/disk after 72 hr by paper disk-agar diffusion assay; conditions: CECT 2859, 72 h, read-out: IZ; procedure, shortened: as §1
[7] = system: Fusarium oxysporum f. sp. gladioli; test: Antifungal activity against Fusarium oxysporum f. sp. gladioli CCM 233 at 10 ug/disk after 72 hr by paper disk agar diffusion assay; conditions: CCM 233, 72 h, read-out: IZ; procedure, shortened: as §1
[8] = system: Fusarium oxysporum f. sp. niveum; test: Antifungal activity against Fusarium oxysporum f. sp. niveum CCM 259 at 5 ug/disk after 72 hr by paper disk-agar diffusion assay; conditions: CCM 259, 72 h, read-out: IZ; procedure, shortened: as §1
[9] = system: Fusarium culmorum; test: Antifungal activity against Fusarium culmorum CECT 2148 at 10 ug/disk after 72 hr by paper disk agar diffusion assay; conditions: CECT 2148, 72 h, read-out: IZ; procedure, shortened: as §1
[10] = system: Phytophthora citrophthora; test: Antifungal activity against Phytophthora citrophthora CECT 2353 at 1.5 ug/disk after 72 hr by paper disk agar diffusion assay; conditions: CECT 2353, 72 h, read-out: IZ; procedure, shortened: as §1
[11] = system: Verticillium dahliae; test: Antifungal activity against Verticillium dahliae CCM 269 at 0.25 ug/disk after 72 hr by paper disk-agar diffusion assay; conditions: CCM 269, 72 h, read-out: IZ; procedure, shortened: as §1
[12] = system: Pectobacterium carotovorum; test: Antibacterial activity against Pectobacterium carotovorum CECT 225 at 0.2 mg/disk […] by paper disk-agar diffusion assay
[13] = system: Escherichia coli; test: Antibacterial activity against Escherichia coli CECT 405 at 0.2 mg/disk after 24 hr by paper disk agar diffusion assay
Procedure, shortened: (§2)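 Paper disk–agar diffusion, triplicate. Each bacterium grown 24 h in Nutrient Broth at 28 °C or 37 °C, per organism. 1 mL suspension inoculated into a plate, then 15 mL Plate Count Agar added. Five loaded disks placed after solidification. Plates incubated 24 h dark at 28 or 37 °C. Halo measured. Solvent-only disks as negative control; tetracycline chlorhydrate as positive control.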

[14] = system: Enterococcus faecalis; test: Antibacterial activity against Enterococcus faecalis CECT 481 at 0.2 mg/disk after 24 hr by paper disk agar diffusion assay; procedure, shortened: as §2
[15] = system: Staphylococcus aureus; test: Antibacterial activity against Staphylococcus aureus CECT 86 at 0.2 mg/disk after 24 hr by paper disk agar diffusion assay; procedure, shortened: as §2
[16] = system: Bacillus cereus; test: Antibacterial activity against Bacillus cereus CECT 148 at 0.2 mg/disk after 24 hr by paper disk agar diffusion assay; procedure, shortened: as §2
[17] = system: Phytophthora citrophthora; test: Antifungal activity against Phytophthora citrophthora CECT 2353 at 0.2 mg/disk after 72 hr by paper disk agar diffusion assay; procedure, shortened: as §1
[18] = system: Verticillium dahliae; test: Antifungal activity against Verticillium dahliae CCM 269 at 0.2 mg/disk after 72 hr by paper disk-agar diffusion assay; procedure, shortened: as §1
[19] = system: Ceratitis capitata; test: Insecticidal activity against Ceratitis capitata 2 to 3 days old adult male flies assessed as insect mortality measured after 10 days post compound application
Procedure, shortened: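 Topical dose in 1 µL acetone applied by micropipet to the ventral abdomen of ice-anaesthetised 2–3-day-old adults, five males plus five females per group. Controls got acetone alone. Flies kept in a netted box with diet and water ad libitum. Mortality scored every 24 h for 10 days, in triplicate. LD50 from probit of mortality vs log dose.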

Structure (SMILES): C=C(C(C)=O)[C@@H](C)CO[C@@H]1OC[C@@H](C(C)=O)[C@H]1C [(-)-2-EPI-BOTRYODIPLODINENONE]
- LD50 [1]: >15 µg

Structure (SMILES): CCCCNC(=O)n1c(NC(=O)OC)nc2ccccc21 [BENOMYL]
- zone of inhibition at 0.2 µg/disc [2]: 16.7 mm
- zone of inhibition at 1 µg/disc [3]: 8.33 mm
- zone of inhibition at 1 µg/disc [4]: 12.3 mm
- zone of inhibition at 5 µg/disc [5]: 29.7 mm
- zone of inhibition at 0.5 µg/disc [6]: 26.7 mm
- zone of inhibition at 10 µg/disc [7]: 9.33 mm
- zone of inhibition at 5 µg/disc [8]: 17.3 mm
- zone of inhibition at 10 µg/disc [9]: 19 mm
- zone of inhibition at 1.5 µg/disc [10]: 17.1 mm
- zone of inhibition at 0.25 µg/disc [11]: 14.3 mm

Structure (SMILES): CN(C)[C@@H]1C(O)=C(C(N)=O)C(=O)[C@@]2(O)C(O)=C3C(=O)c4c(O)cccc4[C@@](C)(O)[C@H]3C[C@@H]12.Cl [TETRACYCLINE HYDROCHLORIDE]
- inhibition zone (IZ) [12]: 34.67 mm
- inhibition zone (IZ) [13]: 24 mm
- inhibition zone (IZ) [14]: 31.67 mm
- inhibition zone (IZ) [15]: 16.67 mm
- inhibition zone (IZ) [16]: 18.33 mm

Structure (SMILES): CC(=O)[C@@H]1CO[C@@H](O[C@@H]2OC[C@@H](C(C)=O)[C@H]2C)[C@@H]1C [(-)-BOTRYODIPLODIN DIMER]
- LD50 [1]: >15 µg

Structure (SMILES): CC(=O)O[C@@H]1OC[C@@H](C(C)=O)[C@H]1C (relative stereo) [Botryodiplodin acetate]
- LD50 [1]: 12.19 µg

Structure (SMILES): CC(=O)[C@@H]1COC(O)[C@@H]1C (single isomer, unassigned; (-)) [(-)-BOTRYODIPLODIN]
- inhibition zone (IZ) [17]: 8.21 mm
- inhibition zone (IZ) [18]: 17.31 mm
- inhibition zone (IZ) [15]: 13.53 mm
- LD50 [19]: 12.9 µg
- LD50 [1]: 5.55 µg
